Experiments:
[1] = species: Rattus norvegicus; assay: Gastric toxicity was measured in rats.; assay type: organism-based; conditions: in vivo
How it was run: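 Male Sprague-Dawley rats (180-200 g), fasted 24 h with water ad libitum. Single gavage of 100 µmol/kg at 5 mL/kg in 0.5% methocel/5% or 50% PEG-400, 5-10 rats/group. Fasting continued for 18 h, then CO₂ euthanasia. Stomach lesions scored in mm; mean ± SEM.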

[2] = system: Mus musculus; assay: Level of plasma diclofenac in mice after oral administration of 20 umol/kg of prodrug; assay type: ADME, organism-based; conditions: in vivo
How it was run: (§1)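 Male CD-1 mice, fasted overnight (≈17 h), given 20 µmol/kg orally by gavage as a suspension in 0.5% methocel/5% or 50% PEG-400. Ketamine/xylazine anesthesia, then cardiac-puncture heparinized blood at 30, 60 and 120 min, a separate group per time point. Plasma diclofenac measured by HPLC with UV detection against authentic standard, meclofenamic acid internal standard.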

[3] = species: Mus musculus; assay: Analgesic effect measured as % inhibition in PBQ-induced writhing test in mice.; assay type: functional; set-up: concentration or dose not given beside the values
How it was run: (§2)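 Male CD-1 mice (20-25 g), fasted overnight (≈17 h) with water ad libitum. Oral gavage of 100 µmol/kg as a suspension in 0.5% methocel with 5% or 50% PEG-400, 2.5 mL/kg, at least 9 mice/group. PBQ 2 mg/kg ip at 1 h after dosing; writhes counted over 5 min, starting 5 min after PBQ. Read-out is % inhibition of writhing vs vehicle; ratio = % inhibition with the test article / % inhibition with diclofenac, both at 100 µmol/kg po.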

[4] = Activity ratio is the percent inhibition in writhing test at 100 umol/kg, po to that of diclofenac at 100 umol/kg, po administration; assay type: functional; how it was run: as §2
[5] = system: Rattus norvegicus; assay: Antiinflammatory effect measured as % inhibition in carrageenan induced paw edema test in rat.; assay type: functional
How it was run: (§3)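 Male Sprague-Dawley rats (200-250 g), fasted overnight (≈17 h) with water ad libitum. Dosed 100 µmol/kg by gavage at 5 mL/kg in 0.5% methocel/5% or 50% PEG-400, at least 5 rats/group. At 1 h, 50 µL of 1% carrageenan injected subplantar into the right […] paw. Paw volume read by water displacement at 0 and 3 h. Result is % inhibition of the volume increase; ratio relative to diclofenac at the same dose.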

[6] = system: Mus musculus; assay: Level of plasma diclofenac in mice after oral administration; assay type: ADME, organism-based; conditions: in vivo; how it was run: as §1
[7] = Activity ratio is the percent inhibition of paw volume increase at 100 umol/kg, po to that of diclofenac at 100 umol/kg, po administration; assay type: functional; how it was run: as §3

## O=C(Cc1ccccc1Nc1c(Cl)cccc1Cl)OCC1(S)CCCCC1
[1]
  Gastric lesion score: 6.7 mm

## O=NSC1(CN(CCCOC(=O)Cc2ccccc2Nc2c(Cl)cccc2Cl)Cc2ccccc2)CCCCC1
[2]
  Concentration_Plasma: 6.8 nM ml-1

## CC(C)(COC(=O)Cc1ccccc1Nc1c(Cl)cccc1Cl)SN=O
[1]
  Gastric lesion score: 0.7 mm
[3]
  Inhibition: 32%
[4]
  Ratio: 0.4
[2]
  Concentration_Plasma: 19.8 nM ml-1

## O=NSC1(COC(=O)Cc2ccccc2Nc2c(Cl)cccc2Cl)CCCCC1
[1]
  Gastric lesion score: 2 mm
[3]
  Inhibition: 58%
[4]
  Ratio: 0.7
[2]
  Concentration_Plasma: 15.3 nM ml-1

## O=C(O)Cc1ccccc1Nc1c(Cl)cccc1Cl [DICLOFENAC]
[3]
  Inhibition: 84%
[5]
  Inhibition: 53%

## O=C([O-])Cc1ccccc1Nc1c(Cl)cccc1Cl.[Na+] [DICLOFENAC SODIUM]
[6]
  Concentration_Plasma: 23.9 nM ml-1

## CN(CCCOC(=O)Cc1ccccc1Nc1c(Cl)cccc1Cl)CC1(SN=O)CCCCC1
[1]
  Gastric lesion score: 0.7 mm
[7]
  Ratio: 1.1
[3]
  Inhibition: 53%
[4]
  Ratio: 0.6
[2]
  Concentration_Plasma: 7.4 nM ml-1
[5]
  Inhibition: 58%

## CCC(CC)(COC(=O)Cc1ccccc1Nc1c(Cl)cccc1Cl)SN=O
[1]
  Gastric lesion score: 0.4 mm
[3]
  Inhibition: 95%
[4]
  Ratio: 1.1
[2]
  Concentration_Plasma: 13.4 nM ml-1

## CCN(CCCOC(=O)Cc1ccccc1Nc1c(Cl)cccc1Cl)CC1(SN=O)CCCCC1
[2]
  Concentration_Plasma: 4.5 nM ml-1

## CN(CCCCCOC(=O)Cc1ccccc1Nc1c(Cl)cccc1Cl)CC1(SN=O)CCCCC1
[2]
  Concentration_Plasma: 2.4 nM ml-1

## CN(CCOC(=O)Cc1ccccc1Nc1c(Cl)cccc1Cl)CC1(S)CCCCC1
[1]
  Gastric lesion score: 10.2 mm

## CN(CCCCOC(=O)Cc1ccccc1Nc1c(Cl)cccc1Cl)CC1(SN=O)CCCCC1
[2]
  Concentration_Plasma: 5.9 nM ml-1

## CN(CCCOC(=O)Cc1ccccc1Nc1c(Cl)cccc1Cl)CC1(S)CCCCC1
[1]
  Gastric lesion score: 28.3 mm

## CN(CCOC(=O)Cc1ccccc1Nc1c(Cl)cccc1Cl)CC1(SN=O)CCCCC1
[1]
  Gastric lesion score: 1.1 mM
[7]
  Ratio: 1
[3]
  Inhibition: 70%
[4]
  Ratio: 0.8
[2]
  Concentration_Plasma: 5.5 nM ml-1
[5]
  Inhibition: 55%
